Measured values published in ChEMBL document CHEMBL2380219, “Physalin A induces apoptotic cell death and protective autophagy in HT1080 human fibrosarcoma cells” (J Nat Prod, 2013).
Activity calls are given as the source filed them. No cut-off for these calls is given here.

Assays:
HT-1080 [1] = experiment: Induction of autophagy in human HT1080 cells at 10 uM by MDC staining-based FACS flow cytometric analysis; type: functional, cell-based; conditions: TDE = time-dependent effect
Method in brief: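 HT1080 cells (3 × 10^5 per flask, grown 24 h) exposed to 10 μM for 12, 24 and 36 h. Cells collected and stained with 0.05 mM MDC at 37 °C for 1 h. MDC-positive ratio measured by flow cytometry, n = 3.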

HT-1080 [2] = experiment: Induction of apoptosis in human HT1080 cells assessed as change in cytosolic BID expression at 10 uM after 6 to 24 hrs by Western blotting analysis; type: functional, cell-based
Method in brief: (§1)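 HT1080 cells treated with 10 μM for 6, 12, 18 and 24 h. Adherent and floating cells lysed 60 min at 4 °C in Hepes pH 7.4/1% Triton X-100 buffer with phosphatase and protease inhibitors. Equal protein run on 12% SDS-PAGE, transferred to nitrocellulose, probed with specific antibodies, HRP/ECL detection. Band density normalized to β-actin; n = 3.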

MCF7 = experiment: Cytotoxicity against human MCF7 cells assessed as growth inhibition after 24 hrs by MTT assay; type: functional, cell-based
Method in brief: (§2)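 Seeded 0.8 × 10^4 cells/well, cultured 24 h, then exposed to 0, 10, 20, 40 or 80 μM for 24 h (DMSO <0.05%) in RPMI 1640 or MEM with 10% FBS. Adherent lines rinsed with PBS, given MTT 2 h at 37 °C. Suspension lines (U937, HL60) given MTT 2 h, then centrifuged. Formazan dissolved in DMSO, A492 read. Inhibition % = (control − sample)/(control − blank) × 100.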

U-937 = experiment: Cytotoxicity against human U937 cells assessed as growth inhibition after 24 hrs by MTT assay; type: functional, cell-based; method in brief: as §2
HT-1080 [3] = experiment: Induction of apoptosis in human HT1080 cells assessed as change in BAX expression at 10 uM after 6 to 24 hrs by Western blotting analysis; type: functional, cell-based; method in brief: as §1
HT-1080 [4] = experiment: Induction of apoptosis in human HT1080 cells assessed as procaspase-3 cleavage at 10 uM by Western blotting analysis; type: functional, cell-based; conditions: TDE = time-dependent effect
HT-1080 [5] = experiment: Induction of autophagy in human HT1080 cells assessed as increase in autophagy ratio at 10 uM pretreated with rapamycin for 1 hr prior to compound addition measured after 24 hrs by MDC staining-based FACS flow cytometric analysis; type: functional, cell-based
Method in brief: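 HT1080 cells seeded at 3 × 10^5 per flask and grown 24 h. Pretreated 1 h with 1 mM 3MA or 1 nM rapamycin, then 10 μM for 24 h. Collected cells stained with 0.05 mM MDC at 37 °C for 1 h. MDC-positive ratio measured by flow cytometry, n = 3, mean ± SD.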

HT-1080 [6] = experiment: Induction of apoptosis in human HT1080 cells assessed as increase in procaspase-8 cleavage at 10 uM pretreated with rapamycin for 1 hr prior to compound addition measured after 24 hrs by Western blotting analysis; type: functional, cell-based
Method in brief: (§3)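 HT1080 cells pretreated 1 h with 1 mM 3MA or 1 nM rapamycin, then co-incubated with 10 μM for 24 h. Adherent and floating cells lysed in Hepes pH 7.4/Triton buffer. 12% SDS-PAGE, nitrocellulose, antibodies against Fas, FADD, caspase-8, caspase-3, PARP and ICAD, ECL detection. Densities normalized to β-actin; n = 3.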

HT-1080 [7] = experiment: Induction of apoptosis in human HT1080 cells assessed as increase in PARP cleavage at 10 uM pretreated with 3MA for 1 hr prior to compound addition measured after 24 hrs by Western blotting analysis; type: functional, cell-based; method in brief: as §3
HeLa = experiment: Cytotoxicity against human HeLa cells assessed as growth inhibition after 24 hrs by MTT assay; type: functional, cell-based; method in brief: as §2
HT-1080 [8] = experiment: Cytotoxicity against human HT1080 cells assessed as growth inhibition at 10 uM pretreated with 3MA for 1 hr prior to compound addition measured after 24 hrs by MTT assay; type: functional, cell-based
Method in brief: (§4)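 HT1080 seeded 0.8 × 10^4 cells/well. MTT 2 h at 37 °C, formazan in DMSO, A492 read. Inhibition % calculated against untreated and blank wells.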

HT-1080 [9] = experiment: Induction of apoptosis in human HT1080 cells assessed as upregulation of FADD protein expression at 10 uM pretreated with 3MA for 1 hr prior to compound addition measured after 24 hrs by Western blotting analysis; type: functional, cell-based; method in brief: as §3
HT-1080 [10] = experiment: Induction of apoptosis in human HT1080 cells expressing beclin 1 siRNA assessed as increase in FADD protein expression at 10 uM after 24 hrs by Western blotting analysis relative to control; type: functional, cell-based
Method in brief: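 5 × 10^5 HT1080 cells transfected with beclin 1 or nonspecific siRNA using TranSmarter for 7 h at 37 °C, then kept 24 h in normal medium. Treated with 10 μM for 24 h and lysed. Proteins assessed by Western blot with β-actin normalization and compared with nonspecific-siRNA groups.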

HT-1080 [11] = experiment: Induction of apoptosis in human HT1080 cells assessed as change in BCL2 expression at 10 uM after 6 to 24 hrs by Western blotting analysis; type: functional, cell-based; method in brief: as §1
HT-1080 [12] = experiment: Induction of apoptosis in human HT1080 cells expressing beclin 1 siRNA assessed as increase in PARP cleavage at 10 uM after 24 hrs by Western blotting relative to control; type: functional, cell-based
Method in brief: (§5)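 Beclin 1 or nonspecific siRNA transfected into HT1080 cells (5 × 10^5 seeded a day earlier; transfection mixture for 7 h at 37 °C, then normal medium, 24 h before harvest). Cells then got 10 μM for 24 h. Adherent plus floating cells lysed in Hepes pH 7.4/Triton buffer at 4 °C for 60 min. Equal protein on 12% SDS-PAGE, nitrocellulose, ECL. Bands normalized to β-actin, n = 3.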

HT-1080 [13] = experiment: Induction of apoptosis in human HT1080 cells assessed as increase in procaspase-8 cleavage at 10 uM pretreated with 3MA for 1 hr prior to compound addition measured after 24 hrs by Western blotting analysis; type: functional, cell-based; method in brief: as §3
HT-1080 [14] = experiment: Induction of apoptosis in human HT1080 cells expressing beclin 1 siRNA assessed as increase in procaspase-8 cleavage at 10 uM after 24 hrs by Western blotting analysis relative to control; type: functional, cell-based; method in brief: as §5
HT-1080 [15] = experiment: Induction of apoptosis in human HT1080 cells assessed as downregulation of ICAD at 10 uM pretreated with 3MA for 1 hr prior to compound addition measured after 24 hrs by Western blotting analysis; type: functional, cell-based; method in brief: as §3
HT-1080 [16] = experiment: Induction of apoptosis in human HT1080 cells assessed as increase in FADD protein expression at 10 uM after 6 to 24 hrs by Western blotting analysis; type: functional, cell-based; method in brief: as §1
HT-1080 [17] = experiment: Induction of apoptosis in human HT1080 cells assessed as accumulation in subG1 phase at 10 uM after 24 hrs by propidium iodide staining-based FACS flow cytometric analysis (reference value: 0.32%); type: functional
HT-1080 [18] = experiment: Cytotoxicity against human HT1080 cells assessed as growth inhibition at 10 uM pretreated with z-DEVD-FMK for 1 hr prior to compound addition measured after 24 hrs by MTT assay; type: functional, cell-based; method in brief: as §4
HT-1080 [19] = experiment: Induction of apoptosis in human HT1080 cells assessed as appearance of membrane blebbing at 10 uM after 24 hrs by acridine orange staining-based fluorescence microscopic analysis; type: functional, cell-based
Method in brief: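 HT1080 cells, 2 × 10^4/well, cultured 24 h, then exposed to 10 μM for 24 h. Stained with acridine orange 20 μg/mL for 15 min in the dark and examined by fluorescence microscopy at 200×.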

C=C1C(=O)O[C@@H]2C[C@@]1(C)[C@@H]1C(=O)[C@]3(O)O[C@]14[C@@]2(C)OC(=O)[C@@]4(O)CC[C@H]1[C@H]3[C@H](O)C=C2CC=CC(=O)[C@@]21C [PHYSALIN A]
Activity (HT-1080 [1]): tde | Activity (HT-1080 [2]): inactive | growth inhibition (GI) (MCF7): Dose-dependent effect | growth inhibition (GI) (U-937): Dose-dependent effect | Activity (HT-1080 [3]): inactive | Activity (HT-1080 [4]): tde | Activity (HT-1080 [5]): Active | Activity (HT-1080 [6]): inactive | Activity (HT-1080 [7]): Active | growth inhibition (GI) (HeLa): Dose-dependent effect | growth inhibition (GI) (HT-1080 [8]): Active | Activity (HT-1080 [9]): Active | Activity (HT-1080 [10]): Active | Activity (HT-1080 [11]): inactive | Activity (HT-1080 [12]): Active | Activity (HT-1080 [13]): Active | Activity (HT-1080 [14]): Active | Activity (HT-1080 [15]): Active | Activity (HT-1080 [16]): Active | Activity (HT-1080 [17]): 27.79% | growth inhibition (GI) (HT-1080 [18]): Active | Activity (HT-1080 [19]): Active
